In ChEMBL document CHEMBL3046036, “Bioactivity of the fungal metabolite (8R,16R)-(-)-pyrenophorin on graminaceous plants” (J Agric Food Chem, 2005):
Activity calls are given as the source filed them. The calls are words filed in the database; no cut-off is given here.

Legend:
Avena sativa [1] = assay: Inhibition of Avena sativa root growth at 20 degC and 12 hr photoperiod at > 51 uM; format: functional, organism-based
In short: (§1)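 Pregerminated seeds were exposed in tubes to aqueous metabolite and kept in a growth chamber at 20 °C with a 12-h photoperiod. Main root length was measured after 120 h.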

Triticum aestivum [2] = assay: Inhibition of Triticum aestivum (wheat) seed germination at 20 degC at 90 uM (reference value: 0%); format: functional
Avena fatua [3] = assay: Inhibition of Avena fatua seed germination at 20 degC at 80 uM (reference value: 0%); format: functional
Avena sativa [4] = assay: Inhibition of Avena sativa seed germination at 20 degC at 640 uM (reference value: 0%); format: functional
Avena sterilis [5] = assay: Phytotoxicity against Avena sterilis root growth at 20 degC and 12 hr photoperiod at 1000 uM; format: organism-based; settings: in vivo
Triticum aestivum [6] = assay: Inhibition of Triticum aestivum (wheat) root growth at 20 degC and 12 hr photoperiod at > 51 uM; format: functional, organism-based
Avena fatua [7] = assay: Inhibition of Avena fatua seed germination at 20 degC at 70 uM (reference value: 0%); format: functional
Avena sativa [8] = assay: Inhibition of Avena sativa seed germination at 20 degC at 90 uM (reference value: 0%); format: functional
Hordeum vulgare [9] = assay: Inhibition of Hordeum vulgare (barley) seed germination at 20 degC at 70 uM (reference value: 0%); format: functional
Triticum aestivum [10] = assay: Phytotoxicity against Triticum aestivum (wheat) root growth at 20 degC and 12 hr photoperiod at 1000 uM; format: organism-based; settings: in vivo
Avena fatua [11] = assay: Inhibition of Avena fatua root growth at 20 degC and 12 hr photoperiod at > 51 uM; format: functional, organism-based; in short: as §1
Triticum aestivum [12] = assay: Inhibition of Triticum aestivum (wheat) seed germination at 20 degC at 100 uM (reference value: 0%); format: functional
Hordeum vulgare [13] = assay: Phytotoxicity against Hordeum vulgare (barley) root growth at 20 degC and 12 hr photoperiod at 1000 uM; format: organism-based; settings: in vivo
Avena sativa [14] = assay: Effect on chlorophyll content in Avena sativa assessed as chlorophyll dissipation rate at 20 degC and 12 hr photoperiod at 320 uM relative to control; format: ADME, organism-based; settings: in vivo
In short: (§2)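 Leaf sections were treated with 320 µM metabolite and incubated in the dark at 20 °C, with 16 tubes per treatment. Every 12 h, segments from one tube were split into four tubes and extracted in DMSO at 65 °C for 30 min. Extracts were read at A665, tissue was dried at 105 °C and weighed, and chlorophyll was expressed as A665 per g dry weight.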

Avena fatua [15] = assay: Inhibition of Avena fatua seed germination at 20 degC at 200 uM (reference value: 0%); format: functional
Hordeum vulgare [16] = assay: Inhibition of Hordeum vulgare (barley) seed germination at 20 degC at 10 to 50 uM (reference value: 0%); format: functional
Triticum aestivum [17] = assay: Inhibition of Triticum aestivum (wheat) seed germination at 20 degC at 80 uM (reference value: 0%); format: functional
Avena sativa [18] = assay: Enhancement of Avena sativa root growth at 20 degC and 12 hr photoperiod at 10 to 30 uM; format: functional, organism-based; in short: as §1
Avena sterilis [19] = assay: Inhibition of Avena sterilis root growth at 20 degC and 12 hr photoperiod at 31 to 50 uM; format: functional, organism-based; in short: as §1
Hordeum vulgare [20] = assay: Inhibition of Hordeum vulgare (barley) root growth at 20 degC and 12 hr photoperiod at > 51 uM; format: functional, organism-based; in short: as §1
Hordeum vulgare [21] = assay: Inhibition of Hordeum vulgare (barley) seed germination at 20 degC at 80 uM (reference value: 0%); format: functional
Hordeum vulgare [22] = assay: Inhibition of Hordeum vulgare (barley) seed germination at 20 degC at 90 uM (reference value: 0%); format: functional
Avena sativa [23] = assay: Inhibition of Avena sativa seed germination at 20 degC at 60 uM (reference value: 0%); format: functional
Hordeum vulgare [24] = assay: Inhibition of Hordeum vulgare (barley) seed germination at 20 degC at 320 uM (reference value: 0%); format: functional
Avena sterilis [25] = assay: Inhibition of Avena sterilis root growth at 20 degC and 12 hr photoperiod at > 51 uM; format: functional, organism-based; in short: as §1
Avena sativa [26] = assay: Inhibition of Avena sativa seed germination at 20 degC at 320 uM (reference value: 0%); format: functional
Triticum aestivum [27] = assay: Effect on chlorophyll content in Triticum aestivum (wheat) assessed as chlorophyll dissipation rate at 20 degC and 12 hr photoperiod at 320 uM relative to control; format: ADME, organism-based; settings: in vivo; in short: as §2
Avena sterilis [28] = assay: Effect on chlorophyll content in Avena sterilis assessed as chlorophyll dissipation rate at 20 degC and […] at 320 uM relative to control; format: ADME, organism-based; settings: in vivo; in short: as §2
Triticum aestivum [29] = assay: Inhibition of Triticum aestivum (wheat) seed germination at 20 degC at 10 to 50 uM (reference value: 0%); format: functional
Avena fatua [30] = assay: Phytotoxicity against Avena fatua root growth at 20 degC and 12 hr photoperiod at 1000 uM; format: organism-based; settings: in vivo
Triticum aestivum [31] = assay: Enhancement of Triticum aestivum (wheat) root growth at 20 degC and 12 hr photoperiod at 10 to 30 uM; format: functional, organism-based; in short: as §1
Hordeum vulgare [32] = assay: Inhibition of Hordeum vulgare (barley) seed germination at 20 degC at 60 uM (reference value: 0%); format: functional
Triticum aestivum [33] = assay: Inhibition of Triticum aestivum (wheat) seed germination at 20 degC at 320 uM (reference value: 0%); format: functional
Avena fatua [34] = assay: Inhibition of Avena fatua seed germination at 20 degC at 100 uM (reference value: 0%); format: functional
Avena fatua [35] = assay: Inhibition of Avena fatua seed germination at 20 degC at 10 to 50 uM (reference value: 0%); format: functional

## C[C@@H]1CCC(=O)/C=C/C(=O)O[C@H](C)CCC(=O)/C=C/C(=O)O1 [(8R,16R)-(-)-pyrenophorin]
Avena sativa [1]
  inhibition: Active
Triticum aestivum [2]
  inhibition at 90 µM: 86.2%
Avena fatua [3]
  inhibition at 80 µM: 82%
Avena sativa [4]
  inhibition at 640 µM: 100%
Avena sterilis [5]
  Activity: Non-toxic
Triticum aestivum [6]
  inhibition: Active
Avena fatua [7]
  inhibition at 70 µM: 69.9%
Avena sativa [8]
  inhibition at 90 µM: 89%
Hordeum vulgare [9]
  inhibition at 70 µM: 67.5%
Triticum aestivum [10]
  Activity: Non-toxic
Avena fatua [11]
  inhibition: Active
Triticum aestivum [12]
  inhibition at 100 µM: 90.8%
Hordeum vulgare [13]
  Activity: Non-toxic
Avena sativa [14]
  Ratio: 1.4
Avena fatua [15]
  inhibition at 200 µM: 97.9%
Hordeum vulgare [16]
  inhibition (INH): 0%
Triticum aestivum [17]
  inhibition at 80 µM: 81.4%
Avena sativa [18]
  Activity: Active
Avena sterilis [19]
  inhibition: inactive
Hordeum vulgare [20]
  inhibition: Active
Hordeum vulgare [21]
  inhibition at 80 µM: 87.7%
Hordeum vulgare [22]
  inhibition at 90 µM: 88.2%
Avena sativa [23]
  inhibition at 60 µM: 14.5%
Hordeum vulgare [24]
  inhibition at 320 µM: 100%
Avena sterilis [25]
  inhibition: Active
Avena sativa [26]
  inhibition at 320 µM: 100%
Triticum aestivum [27]
  Ratio: 1.4
Avena sterilis [28]
  Ratio: 1.4
Triticum aestivum [29]
  inhibition (INH): 0%
Avena fatua [30]
  Activity: Non-toxic
Triticum aestivum [31]
  Activity: Active
Hordeum vulgare [32]
  inhibition at 60 µM: 10.1%
Triticum aestivum [33]
  inhibition at 320 µM: 98%
Avena fatua [34]
  inhibition at 100 µM: 95.3%
Avena fatua [35]
  inhibition (INH): 0%
